Assay results reported in publication PMC7524064 (ESC Heart Failure, 2020).

How the values were obtained:
[1] = tested on: human atrial trabeculae; experiment: Contractility of human atrial trabeculae
Outline: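 Right atrial appendage trabeculae came from patients undergoing aorto-coronary bypass and were held isometric. After about 30 min equilibration they were stretched to maximal steady-state twitch force and paced at 1 Hz. Test compound (1, 3, 10 μM) or KN93 (5 μM) was washed in for 20 min. Post-rest pauses were 10, 30 and 120 s. Developed and diastolic tension were normalized to each patient's vehicle control.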

[2] = tested on: human atrial cardiomyocytes; experiment: Action potentials in human atrial cardiomyocytes; format: cell-based; conditions: RA608 1, 3, 10 μM; AIP
Outline: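 Ruptured-patch whole-cell current clamp at room temperature on isolated human atrial cardiomyocytes from seven patients. Action potentials were recorded with vehicle, test compound at 1, 3 or 10 μM, or myristoylated AIP.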

[3] = tested on: human atrial cardiomyocytes; experiment: Ca sparks and SR Ca leak, confocal line scans; format: cell-based; conditions: AIP (2 μM)
Outline: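 Myocytes on laminin-coated chambers were loaded 15 min with 10 μmol/L Fluo-4 AM plus 0.02% (w/v) pluronic acid. They were superfused with normal Tyrode solution and imaged by laser-scanning confocal line scans at room temperature. Treatments were test compound at 1, 3 or 10 μM, or myristoylated AIP at 2 μM.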

[4] = tested on: murine ventricular cardiomyocytes; experiment: Action potentials in murine ventricular cardiomyocytes; format: cell-based, mouse; conditions: RA608 1, 3, 10 μM; myristoylated AIP 2 μmol/L

Molecule	contraction amplitude after pause ([1]; KN93 5 μmol/L, compared with RA608)	diastolic tension normalized to vehicle ([1]; KN93 (5 μM))	relaxation time (time to 80% of relaxation) ([1]; RA608 1, 3, 10 μM, KN93 5 μM)	AP duration (APD50, APD80) vs vehicle [2]	SR Ca leak vs vehicle [3]	AP duration (APD50) [4]
COc1ccc(S(=O)(=O)N(CCO)c2ccccc2CN(C)C/C=C/c2ccc(Cl)cc2)cc1 [KN93]	comparable increase	only a trend to decrease	neither RA608 nor KN93 resulted in significant alterations	–	–	–
autocamtide‐2‐related autoinhibitory peptide [AIP]	–	–	–	no significant effect	significantly reduced	no significant effect
